pIC50: −log10 of the molar value. Converted amounts (≈) assume the structure as drawn.

What is called MIC is the smallest concentration in the dilution series that meets the test's criterion for growth inhibition. High values mean a less susceptible organism, low ones a more susceptible organism. One may read the pIC50 as −log10 of the IC50, conventionally taken in molar units.

In test [1] the test system is Bacillus subtilis. The experiment in a line: Antibacterial activity against Bacillus subtilis KCTC 1021 after 18 hrs by microdilution method. It counts as functional. The essentials: (§1)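 Broth microdilution assay. The minimum restrictive concentration (MRC) was taken as the lowest concentration that reduced growth by at least 50%.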
(Dilution methods test growth across graded concentrations, often in twofold steps.)

In test [2] the test system is Escherichia coli. The experiment in a line: Antibacterial activity against Escherichia coli KCTC 1924 after 18 hrs by microdilution method. It counts as functional. The note with it: KCTC 1924, 18 h. The gist of the method: as §1
Test [3] deals with T1, Peptide deformylase (Staphylococcus aureus subsp. aureus Mu50, UniProt P68825).
T1 sequence (P68825 whole entry): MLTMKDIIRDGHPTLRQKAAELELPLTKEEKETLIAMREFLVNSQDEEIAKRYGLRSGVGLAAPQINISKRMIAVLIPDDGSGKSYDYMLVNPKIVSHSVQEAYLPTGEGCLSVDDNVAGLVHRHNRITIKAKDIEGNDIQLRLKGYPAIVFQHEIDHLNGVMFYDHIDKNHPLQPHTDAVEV
As to the kind of experiment: Inhibition of Staphylococcus aureus peptide deformylase.

Test [4] concerns Staphylococcus aureus. As to the kind of experiment: Antibacterial activity against Staphylococcus aureus RN4220 after 18 hrs by microdilution method. It counts as functional. The essentials:
as §1

On to `CC[C@@H]1CCC/C=C/C=C/[C@H](O)C[C@@H](O)C/C=C\C=C\[C@@H](O[C@H]2O[C@@H](CO)[C@H](O)[C@@H](O)[C@@H]2O)C/C=C/C=C\C(=O)O1` [MACROLACTINN P], for which the MRC in test [1] and in test [4] was 100 µg/mL in each case. This compound returned an MIC in test [2] of 100 µg/mL (≈ 173 µM). The compound further gave a negative logarithm of the IC50 (pIC50) in test [3] of 4.24.

As to `C[C@@H]1CCC/C=C/C=C/[C@H](O)C[C@@H](O)C/C=C/C=C/[C@@H](O[C@H]2O[C@@H](CO)[C@H](O)[C@@H](O)[C@@H]2O)C/C=C/C=C\C(=O)O1` [MACROLACTIN R], the MRC in test [1] and in test [4] was 100 µg/mL in each case. The compound also had an MIC in test [2] of 100 µg/mL (≈ 177 µM). In test [3], this compound gave a pIC50 of 4.21.

Regarding `C[C@@H]1CCC/C=C\C=C\[C@H](O)C[C@@H](O)C/C=C\C=C\[C@@H](O[C@H]2O[C@@H](CO)[C@H](O)[C@@H](O)[C@@H]2O)C/C=C/C=C\C(=O)O1` [MACROLACTIN Q], the MRC in test [1] and in test [4] was 100 µg/mL in each case. 100 µg/mL (≈ 177 µM) was the least that counted as inhibitory in test [2] (MIC). The same compound gave a pIC50 in test [3] of 4.92.

In the case of `C[C@@H]1CCC/C=C/CCC(=O)C[C@@H](O)C/C=C\C=C\[C@@H](O[C@H]2O[C@@H](CO)[C@H](O)[C@@H](O)[C@@H]2O)C/C=C/C=C\C(=O)O1` [MACROLACTIN O], the MRC in test [1] and in test [4] was 100 µg/mL throughout. This compound showed an MIC in test [2] of 100 µg/mL (≈ 177 µM). In test [3], this compound gave a negative logarithm of the IC50 (pIC50) of 4.27.

The record behind these values is ChEMBL document CHEMBL1141303, “Macrolactins O-R, glycosylated 24-membered lactones from Bacillus sp. AH159-1” (J Nat Prod, 2007).
